Measured values as given in ChEMBL document CHEMBL4673223, “Synthesis, Biological, and Structural Explorations of New Zwitterionic Derivatives of 14- O-Methyloxymorphone, as Potent μ/δ Opioid Agonists and Peripherally Selective Antinociceptives” (J Med Chem, 2019).
Active and inactive are the calls of the source. The calls are words filed in the database; no cut-off is given here.

Tests used:
Rattus norvegicus = species on record: Rattus norvegicus; assay: Selectivity index, ratio of Ki for displacement of [3H][Ile5,6]deltorphin II from delta opioid receptor in rat brain membranes to Ki for displacement of [3H]DAMGO from mu opioid receptor in rat brain membranes; format: cell membranes
Summary of the method: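 Rat brain membranes (cerebella removed; 0.3–0.5 mg protein) in 50 mM Tris-HCl, pH 7.4, were incubated 45 min at 35 °C with 1 nM [3H]DAMGO (MOR) or 0.5 nM [3H][Ile5,6]deltorphin II (DOR) plus varied test concentrations. Nonspecific binding was set with 10 μM naloxone. Samples were GF/C filtered, washed and scintillation counted. Ki was obtained by Cheng–Prusoff; duplicates, 3–4 experiments.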

[1] = biological target: Mu-type opioid receptor (Homo sapiens) (UniProt P35372); assay: Agonist activity at human MOR expressed in CHO cell membranes incubated for 60 mins scintillation counting assay relative to DAMGO; details: Cell membrane
Mu-type opioid receptor (Homo sapiens), sequence (P35372 whole entry): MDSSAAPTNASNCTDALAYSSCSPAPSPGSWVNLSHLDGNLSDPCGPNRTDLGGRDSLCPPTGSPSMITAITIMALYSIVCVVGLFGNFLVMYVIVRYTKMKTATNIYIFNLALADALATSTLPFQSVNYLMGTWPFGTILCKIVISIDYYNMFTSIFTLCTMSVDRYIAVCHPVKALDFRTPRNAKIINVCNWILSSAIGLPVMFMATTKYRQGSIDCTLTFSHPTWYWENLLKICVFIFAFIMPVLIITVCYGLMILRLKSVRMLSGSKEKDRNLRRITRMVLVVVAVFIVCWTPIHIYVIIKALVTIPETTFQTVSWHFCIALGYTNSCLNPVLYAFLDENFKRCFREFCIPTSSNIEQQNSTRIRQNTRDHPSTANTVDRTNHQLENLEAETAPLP
Summary of the method: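 CHO-hMOR or CHO-hKOR membranes (5–10 μg) were incubated 60 min at 25 °C in HEPES/MgCl2/NaCl buffer, pH 7.4, with 0.05 nM [35S]GTPγS, 10 μM GDP and varied test concentrations. Nonspecific binding was set with 10 μM GTPγS. Samples were filtered and scintillation counted. % stimulation was taken from concentration–response curves relative to the full agonist (DAMGO for MOR, U69,593 for KOR). Duplicates, 3–4 experiments.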

[2] = Selectivity index, ratio of Ki for displacement of [3H]U69,593 from kappa opioid receptor in guinea-pig brain membranes to Ki for displacement of [3H]DAMGO from mu opioid receptor in rat brain membranes; format: cell membranes
Summary of the method: (§1)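 Guinea-pig brain membranes (0.3–0.5 mg protein) in 50 mM Tris-HCl, pH 7.4, were incubated with 1 nM [3H]U69,593 for 30 min at 30 °C, with 10 μM naloxone defining nonspecific binding. MOR was measured on rat brain membranes with 1 nM [3H]DAMGO for 45 min at 35 °C. Samples were filtered and scintillation counted, and Ki was obtained by Cheng–Prusoff; duplicates, 3–4 experiments.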

[3] = biological target: Delta-type opioid receptor (Homo sapiens) (UniProt P41143); assay: Displacement of [3H]diprenorphine from human DOR expressed in CHO cell membranes incubated for 60 mins liquid scintillation counting assay; details: Cell membrane, filed as agonist
Delta-type opioid receptor (Homo sapiens), sequence (P41143 whole entry): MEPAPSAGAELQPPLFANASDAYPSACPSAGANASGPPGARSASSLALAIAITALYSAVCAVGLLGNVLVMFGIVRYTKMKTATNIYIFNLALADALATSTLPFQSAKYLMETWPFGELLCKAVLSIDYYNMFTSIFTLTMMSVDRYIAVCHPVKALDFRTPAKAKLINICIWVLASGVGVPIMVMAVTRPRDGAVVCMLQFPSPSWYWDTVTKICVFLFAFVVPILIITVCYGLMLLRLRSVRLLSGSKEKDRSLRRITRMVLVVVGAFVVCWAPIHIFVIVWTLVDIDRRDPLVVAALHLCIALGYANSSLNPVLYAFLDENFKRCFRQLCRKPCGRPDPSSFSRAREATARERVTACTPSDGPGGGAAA
Summary of the method: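 Membranes from CHO cells expressing human DOR (15–20 μg) in 50 mM Tris-HCl, pH 7.4, were incubated with 0.2 nM [3H]diprenorphine and varied test concentrations for 60 min at 25 °C. Nonspecific binding was set with 1–10 μM unlabeled diprenorphine. Samples were GF/C filtered and scintillation counted.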

Mus musculus [4] = assay: Antinociceptive activity in CD1 mouse assessed as inhibition of the writhing response at 50 ug/kg, sc and co-administered with 1 mg/kg naloxone methiodide and measured after 30 mins post dose by acetic acid-induced writhing assay; format: functional, organism-based; details: dose 50.0 µg/kg
Summary of the method: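 Male CD1 mice (30–35 g) received the agonist sc in saline (10 μL/g) together with sc naloxone methiodide 1 mg/kg. At 25 min, 0.6% acetic acid was given ip, and writhes were counted over a 10 min observation period (30 min post-dose). Results were expressed as mean writhes versus saline control and agonist-alone groups; n = 6–7 mice per group; ANOVA with Tukey post hoc.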

Mus musculus [5] = assay: Antinociceptive activity in sc dosed CD1 mouse assessed as inhibition of the writhing response after 30 mins post dose by acetic acid-induced writhing assay; format: functional; details: 0.5 h
[6] = biological target: Kappa-type opioid receptor (Cavia porcellus, UniProt P41144); assay: Displacement of [3H]U69,593 from kappa opioid receptor in guinea-pig brain membranes incubated for 30 mins by liquid scintillation counting method; format: cell membranes, Membrane; summary of the method: as §1
Kappa-type opioid receptor, sequence (P41144 whole entry): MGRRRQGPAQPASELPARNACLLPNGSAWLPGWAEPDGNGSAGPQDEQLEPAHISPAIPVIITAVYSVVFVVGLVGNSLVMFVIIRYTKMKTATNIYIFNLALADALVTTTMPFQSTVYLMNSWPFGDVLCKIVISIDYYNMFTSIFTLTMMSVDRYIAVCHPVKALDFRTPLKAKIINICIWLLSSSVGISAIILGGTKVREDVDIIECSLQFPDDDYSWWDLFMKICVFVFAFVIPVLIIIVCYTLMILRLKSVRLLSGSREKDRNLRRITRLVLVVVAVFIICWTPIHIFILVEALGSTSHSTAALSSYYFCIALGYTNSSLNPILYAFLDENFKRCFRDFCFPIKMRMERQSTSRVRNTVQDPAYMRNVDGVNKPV

SMILES | Ratio Ki (Rattus norvegicus) | Activity ([1]; filed as partial agonist) [%] | Ratio Ki [2] | Activity [3] | Activity (Mus musculus [4]) | ED50 (Mus musculus [5]) [mg/kg] | Activity ([1]; filed as agonist) [%] | Ki [6] [nM]
CO[C@@]12CC[C@H](N[C@H](C(=O)N[C@@H](Cc3ccc(O)cc3)C(=O)O)C(C)C)[C@@H]3Oc4c(O)ccc5c4[C@@]31CCN(C)[C@@H]2C5 | 1.5 | 84 | 84 | Active |  |  |  | 
CN1CC[C@]23c4c5ccc(O)c4O[C@H]2[C@@H](NCC(=O)O)CC[C@@]3(OCCCc2ccccc2)[C@H]1C5 |  |  |  | Active |  |  |  | 
CO[C@@]12CC[C@H](N[C@@H](CCC(N)=O)C(=O)O)[C@@H]3Oc4c(O)ccc5c4[C@@]31CCN(C)[C@@H]2C5 | 1.6 |  | 108 | Active |  |  |  | 
CO[C@@]12CC[C@H](N[C@H](C)C(=O)O)[C@@H]3Oc4c(O)ccc5c4[C@@]31CCN(C)[C@@H]2C5 |  |  |  | Active |  |  |  | 
CO[C@@]12CC[C@@H](N[C@H](C(=O)O)C3CCCCC3)[C@@H]3Oc4c(O)ccc5c4[C@@]31CCN(C)[C@@H]2C5 | 0.8 |  | 71 | Active | inactive |  |  | 
CO[C@@]12CC[C@H](N[C@@H](CO)C(=O)O)[C@@H]3Oc4c(O)ccc5c4[C@@]31CCN(C)[C@@H]2C5 | 2.4 |  | 89 | Active |  |  |  | 
CO[C@@]12CC[C@H](N[C@H](C(=O)O)C(C)C)[C@@H]3Oc4c(O)ccc5c4[C@@]31CCN(C)[C@@H]2C5 | 1.2 |  | 103 | Active |  |  |  | 
CO[C@@]12CC[C@H](NCCC(=O)O)[C@@H]3Oc4c(O)ccc5c4[C@@]31CCN(C)[C@@H]2C5 | 46 |  | 140 | Active |  |  |  | 
CO[C@@]12CC[C@H](NCCCC(=O)O)[C@@H]3Oc4c(O)ccc5c4[C@@]31CCN(C)[C@@H]2C5 | 16 |  | 59 | Active |  |  |  | 
CO[C@@]12CC[C@H](NCC(=O)O)[C@@H]3Oc4c(O)ccc5c4[C@@]31CCN(C)[C@@H]2C5 |  |  |  | Active |  |  |  | 
CN1CC[C@]23c4c5ccc(O)c4O[C@H]2[C@H](NCC(=O)O)CC[C@@]3(OCCCc2ccccc2)[C@H]1C5 |  |  |  | Active |  |  |  | 
CN1CC[C@]23c4c5ccc(O)c4O[C@H]2[C@@H](O)C=C[C@H]3[C@H]1C5 [MORPHINE] |  |  |  |  |  | 0.437 |  | 
CO[C@@]12CC[C@H](N[C@@H](Cc3c[nH]c4ccccc34)C(=O)O)[C@@H]3Oc4c(O)ccc5c4[C@@]31CCN(C)[C@@H]2C5 | 2.8 |  | 70 | Active |  |  |  | 
CO[C@@]12CC[C@H](N[C@@H](CC(N)=O)C(=O)O)[C@@H]3Oc4c(O)ccc5c4[C@@]31CCN(C)[C@@H]2C5 | 2.9 |  | 63 | Active |  | 0.0152 |  | 
CO[C@@]12CCC(=O)[C@@H]3Oc4c(O)ccc5c4[C@@]31CCN(C)[C@@H]2C5 |  |  |  | Active |  |  |  | 
CO[C@@]12CC[C@@H](NCCCC(=O)O)[C@@H]3Oc4c(O)ccc5c4[C@@]31CCN(C)[C@@H]2C5 | 4.7 |  |  | Active |  |  |  | 
CO[C@@]12CC[C@@H](N[C@@H](CC(N)=O)C(=O)O)[C@@H]3Oc4c(O)ccc5c4[C@@]31CCN(C)[C@@H]2C5 | 1.8 |  | 82 | Active |  |  |  | 
CO[C@@]12CC[C@@H](N[C@@H](C(=O)O)C(C)C)[C@@H]3Oc4c(O)ccc5c4[C@@]31CCN(C)[C@@H]2C5 | 1.6 |  | 156 | Active |  | 0.014 |  | 
CO[C@@]12CC[C@H](N[C@@H](C(=O)O)C(C)C)[C@@H]3Oc4c(O)ccc5c4[C@@]31CCN(C)[C@@H]2C5 | 1.1 |  | 119 | Active |  |  |  | 
CO[C@@]12CC[C@H](N[C@@H](CCCCN)C(=O)O)[C@@H]3Oc4c(O)ccc5c4[C@@]31CCN(C)[C@@H]2C5 | 6.7 |  | 66 | Active |  |  |  | 

SMILES | Ratio Ki (Rattus norvegicus) | Activity ([1]; filed as partial agonist) [%] | Ratio Ki [2] | Activity [3] | Activity (Mus musculus [4]) | ED50 (Mus musculus [5]) [mg/kg] | Activity ([1]; filed as agonist) [%] | Ki [6] [nM]
CO[C@@]12CC[C@@H](N[C@H](Cc3ccccc3)C(=O)O)[C@@H]3Oc4c(O)ccc5c4[C@@]31CCN(C)[C@@H]2C5 | 0.9 |  | 109 | Active |  |  | 78 | 
CO[C@@]12CC[C@@H](N[C@@H](Cc3ccc(O)cc3)C(=O)O)[C@@H]3Oc4c(O)ccc5c4[C@@]31CCN(C)[C@@H]2C5 | 1.2 |  | 58 | Active |  |  |  | 
CO[C@@]12CC[C@@H](N[C@@H](CCCCN)C(=O)O)[C@@H]3Oc4c(O)ccc5c4[C@@]31CCN(C)[C@@H]2C5 | 6.3 |  | 64 | Active | inactive |  |  | 
CO[C@@]12CC[C@H](N[C@H](Cc3ccccc3)C(=O)O)[C@@H]3Oc4c(O)ccc5c4[C@@]31CCN(C)[C@@H]2C5 | 6 |  | 125 | Active |  | 0.0181 |  | 
CO[C@@]12CC[C@@H](N[C@@H](CO)C(=O)O)[C@@H]3Oc4c(O)ccc5c4[C@@]31CCN(C)[C@@H]2C5 | 2.5 |  | 71 | Active |  |  |  | 
CO[C@@]12CC[C@@H](N[C@H](C)C(=O)O)[C@@H]3Oc4c(O)ccc5c4[C@@]31CCN(C)[C@@H]2C5 |  |  |  | Active |  |  |  | 
CO[C@@]12CC[C@H](N[C@H](C(=O)O)C3CCCCC3)[C@@H]3Oc4c(O)ccc5c4[C@@]31CCN(C)[C@@H]2C5 | 12 |  | 144 | Active |  |  |  | 
CO[C@@]12CC[C@@H](N[C@@H](CCC(=O)O)C(=O)O)[C@@H]3Oc4c(O)ccc5c4[C@@]31CCN(C)[C@@H]2C5 | 0.7 |  | 108 | Active |  |  |  | 
CC[C@H](N[C@H]1CC[C@@]2(OC)[C@H]3Cc4ccc(O)c5c4[C@@]2(CCN3C)[C@H]1O5)C(=O)O |  |  | 189 | Active |  | 0.0175 |  | 
CO[C@@]12CCC(N[C@@H](CCC(=O)O)C(=O)O)[C@@H]3Oc4c(O)ccc5c4[C@@]31CCN(C)[C@@H]2C5 (single isomer, unassigned) | 6.2 |  | 60 | Active |  |  |  | 
CO[C@@]12CC[C@@H](N[C@@H](CCC(N)=O)C(=O)O)[C@@H]3Oc4c(O)ccc5c4[C@@]31CCN(C)[C@@H]2C5 | 2 |  | 117 | Active |  |  |  | 
CO[C@@]12CC[C@@H](N[C@H](C(=O)O)C(C)C)[C@@H]3Oc4c(O)ccc5c4[C@@]31CCN(C)[C@@H]2C5 | 1.2 |  | 100 | Active |  |  | 84 | 
CO[C@@]12CC[C@H](N[C@@H](C)C(=O)O)[C@@H]3Oc4c(O)ccc5c4[C@@]31CCN(C)[C@@H]2C5 |  |  |  | Active |  | 0.016 |  | 142
CO[C@@]12CC[C@@H](NCCC(=O)O)[C@@H]3Oc4c(O)ccc5c4[C@@]31CCN(C)[C@@H]2C5 | 13 |  | 69 | Active |  |  | 78 | 
CO[C@@]12CC[C@H](N[C@@H](CC(=O)O)C(=O)O)[C@@H]3Oc4c(O)ccc5c4[C@@]31CCN(C)[C@@H]2C5 | 11 |  | 37 | Active |  |  |  | 
CC[C@H](N[C@@H]1CC[C@@]2(OC)[C@H]3Cc4ccc(O)c5c4[C@@]2(CCN3C)[C@H]1O5)C(=O)O | 0.7 |  | 110 | Active | inactive |  | 83 | 
CO[C@@]12CC[C@@H](N[C@H](C(=O)N[C@@H](Cc3ccc(O)cc3)C(=O)O)C(C)C)[C@@H]3Oc4c(O)ccc5c4[C@@]31CCN(C)[C@@H]2C5 | 3.1 | 73 |  | Active |  |  |  | 
CO[C@@]12CC[C@@H](N[C@@H](CC(=O)O)C(=O)O)[C@@H]3Oc4c(O)ccc5c4[C@@]31CCN(C)[C@@H]2C5 | 6.6 |  | 103 | Active |  |  | 74 | 
CO[C@@]12CC[C@H](N[C@@H](Cc3ccc(O)cc3)C(=O)O)[C@@H]3Oc4c(O)ccc5c4[C@@]31CCN(C)[C@@H]2C5 | 2.6 |  | 48 | Active |  | 0.0146 |  | 
